This is a sample that favours compounds with a hit; in the whole collection about 4.1% have one here.
KCNK3 inh: human KCNK3 channel inhibitors, primary screen, CHO cells, FluxOR thallium flux, B-score; AID 602410, 2012; B-score at 10 µM; 340,000 tested, 0.84% active; FluxOR fluorescence; stronger effect = lower value;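 active = B-score under library mean minus 4 SD, starting fluorescence ratio at most library mean plus 5 SD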;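 note: more negative B-score means stronger inhibition of thallium flux through KCNK3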
Target sequence (O14649 whole entry, looked up): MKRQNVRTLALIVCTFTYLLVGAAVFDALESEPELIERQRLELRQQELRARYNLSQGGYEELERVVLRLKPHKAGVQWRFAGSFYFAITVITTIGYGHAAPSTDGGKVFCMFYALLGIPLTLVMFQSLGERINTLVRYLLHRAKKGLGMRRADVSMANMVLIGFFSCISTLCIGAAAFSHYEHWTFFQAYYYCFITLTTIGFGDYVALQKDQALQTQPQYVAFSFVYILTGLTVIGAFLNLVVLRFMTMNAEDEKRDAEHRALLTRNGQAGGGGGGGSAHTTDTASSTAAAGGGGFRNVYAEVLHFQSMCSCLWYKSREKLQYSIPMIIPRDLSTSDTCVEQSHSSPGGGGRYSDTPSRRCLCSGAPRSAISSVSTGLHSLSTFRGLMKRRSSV
KCC2 mod: KCC2 cotransporter modulators, thallium flux, primary screen, cell-based, HEK293 KCC2, FluoZin-2 fluorescence, MLSMR. Solute carrier family 12 member 5 (Homo sapiens), Q9H2X9. KCC2 cells, thallium flux FluoZin-2 fluorescence. B-score of Tl+ flux slope (higher = more flux/activation; lower = inhibition) at 10 µM. 190,000 tested, 2.2% active;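 active = thallium flux slope and its plate-corrected score both differing from the plate sample mean at a set confidence after two filtering rounds, in either direction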;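 note: slope of fluorescence scaled to starting intensity during 10 to 20 s after thallium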
KCNK9 block: KCNK9 potassium channel inhibitors, primary screen, HEK293 cells, thallium flux. Potassium channel subfamily K member 9 (Homo sapiens), Q9NPC2. FluxOR thallium flux fluorescence; stronger effect = lower value. B-score at 10 µM. 310,000 tested, 1.2% active. AID 488922, 2010;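 active = ratio B-score over 3 SD below the library mean, with starting fluorescence within 5 SD of its mean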;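 note: negative B-score means less thallium flux so channel inhibition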
hERG protect: hERG rescue from dofetilide block, primary screen, cell-based, CHO-hERG, FluxOR thallium flux, dofetilide IC70. activation (rescue from dofetilide block), less the hit threshold, % at 10 µM. 310,000 tested, 0.51% active. Voltage-gated inwardly rectifying potassium channel KCNH2 (Homo sapiens), Q12809. dofetilide IC70 present;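 active = activation above the mean of controls blocked by dofetilide plus 5 SD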;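 note: thallium influx through hERG after potassium depolarization seen as dye fluorescence rise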
KCNQ1 pot: potentiators or activators of KCNQ1 channel, primary screen, cell-based, thallium flux, high-throughput; CHO-K1 KCNQ1, thallium flux FluxOR fluorescence; stronger effect = higher value; 310,000 tested, 0.35% active; AID 2648, 2010; Potassium voltage-gated channel subfamily KQT member 1 (Homo sapiens), P51787; B-score at 10 µM;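 active = fluorescence ratio B-score, a plate-corrected score, at least three library SD, with initial intensity B-score within 5 SD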
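Test system: CHO-K1 cells stably expressing KCNQ1 / Medium: assay buffer / Also added: depolarizing K+/Tl+ stimulus, K2SO4 and Tl2SO4 each 12.5 mM in 5x stock / Incubation: 90 min dye loading and 20 min compound exposure, both at room temperature / Signal: thallium influx via FluxOR fluorescence, kinetic imaging / Evaluation: B score of baseline-normalized fluorescence ratio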
KCNQ1 block: inhibitors of human KCNQ1 channel, primary screen, cell-based, thallium flux, high-throughput. Potassium voltage-gated channel subfamily KQT member 1 (Homo sapiens), P51787. CHO-K1 KCNQ1, FluxOR thallium flux fluorescence; stronger effect = higher value. B-score at 10 µM. 310,000 tested, 1.3% active. AID 2642, 2010;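 active = compounds whose thallium flux B-score, printed positive for inhibition, exceeds three library SD while starting fluorescence stays within three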;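 note: channel opened by potassium depolarization with thallium stimulus after 20 min compound exposure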
An asterisk follows results filed as active; i = inactive; · = not tested or not shown.

SMILES	KCNK3 inh	KCC2 mod	KCNK9 block	hERG protect	KCNQ1 pot	KCNQ1 block
Cc1cc(C)cc(OCC(=O)NNC(=O)c2ccccn2)c1	i	·	·	·	·	·
O=[N+]([O-])c1ccc(CN2CCOCCOCCN(Cc3ccc([N+](=O)[O-])cc3)CCOCC2)cc1	i	-1.08	-7.21*	-24.7	i	i
COc1ccc(OCC(=O)N(Cc2ccc(C)o2)C2CCS(=O)(=O)C2)cc1 (stereo not given)	i	·	i	-6.2	i	i
CCOc1ccccc1CN1CCNC(=O)C1CC(=O)NCCc1ccccn1 (stereo not given)	i	·	i	-14.1	i	i
c1ccc2c(c1)CCN(c1nc(CN3CCOCC3)nc3sc4c(c13)CCCC4)C2	i	-0.412	i	-12.6	i	6*
O=[N+]([O-])c1ccccc1/C=N/N1CCN(c2ccc(Cl)cc2)CC1	i	·	-7.66*	-8.4	i	i
CCCC(=O)C1=C(O)C(C(=O)OC)C(C)(C)CC1=Nc1cccc2ccccc12 (stereo not given)	i	-1.92	i	-4.3	i	6*
OC(COC(c1ccccc1)c1ccccc1)CN1CCCCC1 (stereo not given)	i	·	i	6.4*	i	i
CCCN(CCC)C(=O)C(c1ccccc1)C1(O)CCCCC1 (stereo not given)	-8.9*	·	·	·	·	·
COc1ccc(-c2ccc(SCC(=O)NC3CCCCC3)nn2)cc1OC	i	·	i	-4.2	i	i
COc1ccc2[nH]c3c(c2c1)CCN1C(=O)N([C@@H](C)C(=O)NCc2ccc(C)cc2)C(=O)[C@]31C	i	·	i	-8.3	i	i
Cc1cc(O)c2c(c1)CC1C3CCC4CC(=O)CCC4(C)C3CC(=O)C21C (stereo not given)	i	·	·	·	·	·
COCOc1ccc(C=O)cc1OCOC	i	·	i	-6.8	i	i
c1ccc(OCCSc2nnnn2-c2ccccc2)cc1	i	-3.83*	i	-3.1	i	i
C=CCOc1ccccc1CN(C(=O)CCl)c1ccc2c(c1)OCO2	i	·	i	-6.0	i	i
CC(=O)c1ccc(NC(=O)Nc2ccc([N+](=O)[O-])cc2)cc1	i	-0.924	i	-19.4	i	7*
Cc1ccc(/C=C/C(=O)N2CCc3ccccc3C2)cc1	i	0.0229	i	-8.2	i	i
S=c1nc(-c2ccc(Br)cc2)oc2c1CCCC2	i	82.6*	i	13.6*	i	i
O=[N+]([O-])c1ccc(S(=O)(=O)NCC2CC3CCC2C3)cc1 (stereo not given)	i	·	i	-2.6	i	7*
CC(C)(C)OC(=O)N1CCN(C(=O)c2[nH]cnc2C(=O)Nc2nccs2)CC1	i	·	·	·	·	·
CC(C)COn1c(=S)[nH]c2ccccc2c1=O	i	49*	i	-4.1	8*	i
COc1ccccc1N1CCN(C(=O)CCCN2C(=O)c3cccc4cccc(c34)C2=O)CC1	i	-1.52	i	-2.9	i	6*
N#Cc1c(-c2ccncc2)c2c([nH]c1=S)CCCC2	i	-1.05	i	-16.8	i	i
CCN1CCC(O)(C(C(=O)O)c2ccccc2)CC1 (stereo not given)	i	·	·	·	·	·
COc1ccccc1-n1nnnc1SCC(=O)Nc1ccc(C)c(N)c1	i	·	i	-3.8	i	i
COC(=O)c1cc(NC(=O)N2c3ccccc3Sc3ccccc32)cc(C(=O)OC)c1	-9.86*	·	-6.79*	-4.4	i	i
CCOC(=O)C(Cc1ccccc1)NC(C)=O (stereo not given)	i	0.146	i	-2.5	i	i

Screens deposited in PubChem BioAssay by several laboratories.
